What was measured:
[1] = molecular target: T1, Extracellular calcium-sensing receptor (Homo sapiens, UniProt P41180); assay: Antagonist activity at CaSR expressed in CHO cells assessed as [35S]-GTPgammaS binding by scintillation counting; assay type: functional, cell-based
T1 sequence (P41180 whole entry): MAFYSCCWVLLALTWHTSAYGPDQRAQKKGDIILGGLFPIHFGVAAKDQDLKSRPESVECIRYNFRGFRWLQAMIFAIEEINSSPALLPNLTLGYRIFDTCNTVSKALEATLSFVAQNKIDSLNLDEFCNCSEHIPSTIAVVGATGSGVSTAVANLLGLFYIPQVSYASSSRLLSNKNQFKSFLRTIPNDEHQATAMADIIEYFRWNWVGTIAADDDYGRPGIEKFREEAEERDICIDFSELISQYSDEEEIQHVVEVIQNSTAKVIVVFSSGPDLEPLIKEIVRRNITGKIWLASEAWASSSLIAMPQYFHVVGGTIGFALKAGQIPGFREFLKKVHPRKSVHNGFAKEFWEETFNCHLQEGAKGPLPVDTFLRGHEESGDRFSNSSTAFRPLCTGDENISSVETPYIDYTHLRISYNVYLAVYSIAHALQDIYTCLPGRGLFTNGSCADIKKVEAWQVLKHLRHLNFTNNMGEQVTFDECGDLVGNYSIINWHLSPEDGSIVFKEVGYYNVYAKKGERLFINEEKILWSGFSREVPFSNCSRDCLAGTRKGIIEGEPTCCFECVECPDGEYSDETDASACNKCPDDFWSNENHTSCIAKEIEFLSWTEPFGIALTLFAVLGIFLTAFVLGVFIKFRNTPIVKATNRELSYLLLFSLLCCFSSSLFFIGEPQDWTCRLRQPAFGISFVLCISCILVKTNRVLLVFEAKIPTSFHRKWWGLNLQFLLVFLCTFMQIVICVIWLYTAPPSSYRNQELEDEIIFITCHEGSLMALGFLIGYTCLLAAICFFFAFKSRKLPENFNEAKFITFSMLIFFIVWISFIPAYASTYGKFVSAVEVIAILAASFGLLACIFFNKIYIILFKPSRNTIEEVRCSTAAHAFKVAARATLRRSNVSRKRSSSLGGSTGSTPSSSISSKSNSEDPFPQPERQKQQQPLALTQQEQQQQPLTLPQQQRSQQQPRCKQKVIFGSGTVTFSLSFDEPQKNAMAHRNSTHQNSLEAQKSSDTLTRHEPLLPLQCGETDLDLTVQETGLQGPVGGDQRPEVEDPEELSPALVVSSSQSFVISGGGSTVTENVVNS

[2] = Mean residence time in Crl:CD(SD) rat at 10 mg/kg, po administered with 0.5% methylcellulose suspension; assay type: ADME, organism-based; design: dose 10 mg/kg, route oral; details: in vivo
In short: (§1)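 Nonfasted male rats, 8 weeks old, n = 3, single oral dose 10 mg/kg. Blood sampled at 0.25, 0.5, 1, 2, 4, 8 and 24 h and spun to plasma. Plasma deproteinized with acetonitrile, supernatant diluted in 0.01 mol/L ammonium acetate, re-centrifuged, assayed by HPLC. Mean ± SD reported.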

[3] = Cmax in Crl:CD(SD) rat at 10 mg/kg, po administered with solubilized reagent; assay type: ADME, organism-based; design: dose 10 mg/kg, route oral; details: in vivo; in short: as §1
[4] = AUC in Crl:CD(SD) rat at 10 mg/kg, po administered with 0.5% methylcellulose suspension; assay type: ADME, organism-based; design: dose 10 mg/kg, route oral; details: in vivo; in short: as §1
[5] = Cmax in Crl:CD(SD) rat at 10 mg/kg, po administered with 0.5% methylcellulose suspension; assay type: ADME, organism-based; design: dose 10 mg/kg, route oral; details: in vivo; in short: as §1
[6] = Tmax in Crl:CD(SD) rat at 10 mg/kg, po administered with 0.5% methylcellulose suspension; assay type: ADME, organism-based; design: dose 10 mg/kg, route oral; details: in vivo; in short: as §1
[7] = Mean residence time in Crl:CD(SD) rat at 10 mg/kg, po administered with solubilized reagent; assay type: ADME, organism-based; design: dose 10 mg/kg, route oral; details: in vivo; in short: as §1
[8] = Tmax in Crl:CD(SD) rat at 10 mg/kg, po administered with solubilized reagent; assay type: ADME, organism-based; design: dose 10 mg/kg, route oral; details: in vivo; in short: as §1
[9] = AUC in Crl:CD(SD) rat at 10 mg/kg, po administered with solubilized reagent; assay type: ADME, organism-based; design: dose 10 mg/kg, route oral; details: plasma; in short: as §1

Row | Compound | IC50 [1] | also measured
1 | O=C(Nc1cnn2c1N[C@H](c1ccccc1)C[C@@H]2C(F)(F)F)C12CC3CC(CC(C3)C1)C2 | > 10000 nM | 
2 | O=C(NC12CC3CC(CC(C3)C1)C2)c1cnn2c1N[C@H](c1ccccc1Cl)C[C@@H]2C(F)(F)F | 110 nM | 
3 | O=C(NC12CC3CC(CC(C3)C1)C2)c1cnn2c1N[C@H](c1cccc(Cl)c1)C[C@@H]2C(F)(F)F | 320 nM | 
4 | CCc1ccc([C@@H]2C[C@H](C(F)(F)F)n3ncc(C(=O)NC45CC6CC(CC(C6)C4)C5)c3N2)cc1 | > 10000 nM | 
5 | O=C(NC12CC3CC(CC(C3)C1)C2)c1cnn2c1N[C@H](c1ccco1)C[C@@H]2C(F)(F)F | 400 nM | 
6 | O=C(NC12CC3CC(CC(C3)C1)C2)c1cnn2c1N[C@H](c1cccnc1)C[C@@H]2C(F)(F)F | > 10000 nM | 
7 | O=C(NC12CC3CC(CC(C3)C1)C2)c1cnn2c1N[C@H](c1ccccc1)C[C@@H]2c1ccccc1 | 700 nM | 
8 | O=C(NC12CC3CC(CC(C3)C1)C2)c1cnn2c1NCC[C@@H]2C(F)(F)F | > 10000 nM | 
9 | O=C(NC12CC3CC(CC(C3)C1)C2)c1cnn2c1N[C@H](c1ccccc1)CC2 | 5300 nM | 
10 | CC1(C)C=C(c2ccccc2)Nc2c(C(=O)NC34CC5CC(CC(C5)C3)C4)cnn21 | 580 nM | 

More lines, main results first:

Row | IC50 [1] | Compound | also measured
11 | 40 nM | O=C(NC12CC3CC(CC(C3)C1)C2)c1cnn2c1N[C@H](c1ccccc1)C[C@@H]2C(F)(F)F | 
12 | 97 nM | O=C(OC12CC3CC(CC(C3)C1)C2)c1cnn2c1N[C@H](c1ccccc1)C[C@@H]2C(F)(F)F | 
13 | > 10000 nM | CN1c2c(C(=O)NC34CC5CC(CC(C5)C3)C4)cnn2[C@@H](C(F)(F)F)C[C@H]1c1ccccc1 | 
14 | > 10000 nM | FC(F)(F)[C@H]1C[C@@H](c2ccccc2)Nc2c(CNC34CC5CC(CC(C5)C3)C4)cnn21 | 
15 | > 10000 nM | O=C(NC12CC3CC(CC(C3)C1)C2)c1cnn2c1N[C@H](c1ccc(Cl)cc1)C[C@@H]2C(F)(F)F | 
16 | > 10000 nM | COc1ccc([C@@H]2C[C@H](C(F)(F)F)n3ncc(C(=O)NC45CC6CC(CC(C6)C4)C5)c3N2)cc1 | 
17 | > 10000 nM | CC(C)(C)[C@@H]1C[C@H](C(F)(F)F)n2ncc(C(=O)NC34CC5CC(CC(C5)C3)C4)c2N1 | 
18 | 76 nM | C[C@H]1C[C@@H](c2ccccc2)Nc2c(C(=O)NC34CC5CC(CC(C5)C3)C4)cnn21 | 
19 | > 10000 nM | C[C@@H]1C[C@H](c2ccccc2)n2ncc(C(=O)NC34CC5CC(CC(C5)C3)C4)c2N1 | 
20 | 10 nM | CC1(C)C[C@@H](c2ccccc2)Nc2c(C(=O)NC34CC5CC(CC(C5)C3)C4)cnn21 | MRT [2]: 4.65 h; Cmax [3]: 237 ng/mL; AUC [4]: 591 ng·h/mL; Cmax [5]: 64 ng/mL; Tmax [6]: 1.3 h; MRT [7]: 4.48 h; Tmax [8]: 0.67 h; AUC [9]: 1270 ng·h/mL
21 | > 10000 nM | O=C(NC12CC3CC(CC(C3)C1)C2)c1cnn2c(C(F)(F)F)cc(-c3ccccc3)nc12 | 

Reference: ChEMBL document CHEMBL1287772, “Synthesis and structure-activity relationship of tetrahydropyrazolopyrimidine derivatives--a novel structural class of potent calcium-sensing receptor antagonists” (Bioorg Med Chem, 2010)
